The list is not random: actives were taken first. Their share in the collection is about 5.3%.
NALP3 yeast inh: blocks the NALP3 inflammasome reconstituted in yeast; inhibition, % at 10 µM; Yeast reconstituted NLRP3/ASC/caspase-1, beta-gal luminescence, 24 h; 330,000 compounds, 0.39% hits;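 active = inhibition of 50% or more; inactive = inhibition below 50%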
T cruzi inh: blocks replication of Trypanosoma cruzi; T. cruzi beta-gal in NIH3T3, luminescence, 90 h; inhibition, % (test concentration not listed); 300,000 compounds, 1.4% hits; AID 1885;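 active = mean inhibition across valid replicates above about 55%, limit read from the data; inconclusive = mean below that limit but half or more replicates reach it; inactive = mean below it, under half of replicates reach it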;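 also: signal also drops with host cell toxicity which is not excluded here; higher percent means less beta-gal luminescence so fewer parasites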
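System – NIH/3T3 host cells with β-galactosidase reporter T. cruzi · Doses – single 50 nL compound addition per well in DMSO · Reagent – 5000 T. cruzi trypomastigotes/well · Medium – Low-serum DMEM with 2% FBS · Timing – ≥90 h infection period, 3 h prior cell attachment · Evaluation – parasite load inhibition, % · Technique – GalScreen luminescence, 60 min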
Beta apoptosis: blocks beta cell apoptosis. INS-1E cytokine-induced death, ATP luminescence, 48 h; percent of positive-control rescue, neutral wells zero. protection from apoptosis, % (no concentration beside the values). 300,000 compounds, 0.8% hits;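 active = Every replicate reaches about 75%, or at least half do and their mean reaches it too, limit read from the data; inconclusive = At least half of replicates reach the limit but their mean does not; inactive = Under half of replicates reach the limit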;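 also: higher means more ATP so stronger rescue from cytokine killing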
CSC inhib: cancer stem cell inhibition; inhibition, % at 7.5 µM; 300,000 compounds, 1.1% hits; AID 2717; cancer stem cell-like cells viability, luminescence; in the data active = inhibition above about 75%; inconclusive = no clear call, values can overlap the other calls; tested in HMLE shEcad cells
Calb FLC: affects C. albicans growth with fluconazole; AID 1979; growth inhibition, % (test concentration not listed); C. albicans CaCi-2 + fluconazole, Alamar Blue growth, 48 h; 300,000 compounds, 0.57% hits;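 active = growth inhibition above about 58% in most replicates, limit read from the data, passing the limit was not always enough; inconclusive = exactly half the replicates above a set limit; inactive = most replicates below a set limit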;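 also: all wells also contain fluconazole at 8 µg/ml as a sub-toxic cotreatment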
Mdm2 MdmX PPI: human Mdm2/MdmX binding inhibition. inhibition, % at 8 µM. 330,000 compounds, 3% hits. AID 485346. SaOS-2 split-luciferase Mdm2/MdmX complementation, luminescence. O15151+Q00987;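 active = inhibition of at least 50% at 8 µM in the primary screen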
A number is an active result; n = inactive; u = inconclusive; x = no result given.

SMILES	NALP3 yeast inh	T cruzi inh	Beta apoptosis	CSC inhib	Calb FLC	Mdm2 MdmX PPI
COc1cc(NC(C)=O)c2ncccc2c1NC(C)=O	n	n	n	n	n	n
Cn1cc(CN2CCCC(CO)(Cc3ccccc3)C2)c2ccccc21 (stereo not given)	n	67	n	n	n	n
Cc1cccc(-c2nc(C#N)c(NC3CCCCC3)o2)c1	n	n	n	98.8	n	n
CC(=O)c1cc(C)ccc1OC(=O)c1cccc2nc(C)oc12	n	n	n	n	n	n
O=Nc1c(O)n(Cc2ccc(Cl)cc2Cl)c2ccccc12	n	n	n	113	n	n
CN(C)CCCOC(=O)c1ccc(Cl)cc1Cl	n	62	n	n	n	n
Cc1ccc(S(=O)(=O)NN2C(=O)c3ccccc3NC2c2ccccc2)cc1 (stereo not given)	n	n	x	n	n	n
COc1ccccc1C1C(C(=O)c2sc(C)nc2C)=C(O)C(=O)N1CCN1CCOCC1 (stereo not given)	n	n	n	n	n	n
CN(C(=O)COC(=O)/C=C/c1ccc2ccccc2n1)c1c(N)n(Cc2ccccc2)c(=O)[nH]c1=O	n	x	n	x	x	n
Cc1ccc(OCCCCn2ccnc2)c(Cl)c1	n	61	n	n	n	n
COc1ccc(CC(=O)Nc2cccc(S(=O)(=O)N3CCCCCC3)c2)cc1OC	x	n	86.7	n	n	x
CCCN1CCc2c(sc(NC(=O)c3ccc(S(=O)(=O)N(C)c4ccccc4)cc3)c2C(=O)NC)C1	n	n	n	78	n	n
CCCCOC(=O)n1c(SCC(=O)N(C)C)nc2ccccc21	n	n	n	n	n	n
COc1ccc(C(NC(=O)c2ccc(=O)[nH]c2)C(=O)Nc2ccc(C(C)C)cc2)cc1 (stereo not given)	n	n	n	n	n	n
CC1CCN(c2ccc(NC(=O)c3ccc([N+](=O)[O-])o3)cc2)CC1	n	72	85	100	n	n
COc1ccc(C(=O)Nc2ncc3c(n2)CC(C)CC3=O)cc1 (stereo not given)	n	64	n	n	n	n
Cc1ccc(S(=O)(=O)N(CCCO)CC(O)CON=C2c3ccccc3-c3ccccc32)cc1 (stereo not given)	n	65.0	n	n	n	n
COc1cc(OC)cc(-c2c(-c3cccs3)c3cc(-c4ccc(N(C)C)nc4)ccc3n2C)c1	n	x	n	86	x	n
Cc1c(C(=O)NCC2COc3ccccc3O2)oc2ccc(S(=O)(=O)N(C)C3CCCCC3)cc12 (stereo not given)	n	75	n	n	n	n
COc1ccc(CCNC(=O)[C@H](C)N2C(=O)N3CCc4c([nH]c5ccccc45)[C@@]3(C)C2=O)cc1	n	62	n	n	n	n
Cc1sc2ncnc(N3CCN(CCOc4ccc(Cl)cc4)CC3)c2c1C	n	59	103	83	u	n
CCN(CC)S(=O)(=O)c1ccc2[nH]cc(C(=O)NCCCN3CCCCC3)c(=O)c2c1	n	n	n	n	n	n
COC(=O)C1=CN(C2CCCCC2)C=C(C(=O)OC)C1c1ccc2c(c1)OCO2	n	62	n	n	n	n
CCCCCCc1ccc(N2C[C@H](Cc3ccccc3)[C@@H](CC(=O)Nc3ccccc3)C2=O)cc1	n	n	103.9	n	n	n
CCN1/C(=C/c2sc(-c3ccccc3C)c[n+]2C)Sc2ccccc21	x	66	x	x	106	x
SMILES	NALP3 yeast inh	T cruzi inh	Beta apoptosis	CSC inhib	Calb FLC	Mdm2 MdmX PPI
Cc1ccc(NC(=S)NNc2ncc(C(F)(F)F)cc2Cl)cc1	n	n	n	n	n	n
Cc1ccc(-c2csc(=Nc3cccnc3)n2CCCN2CCCC2=O)cc1C	n	n	n	n	n	n
CC(=O)Nc1ccc(NC(=O)c2ccc(N(C)S(=O)(=O)c3ccc(C)cc3)cc2)cc1	n	n	n	n	n	n
Cc1ccc2c(c1)C1CN(C)CCC1N2C(=O)c1ccc(Cl)c(S(=O)(=O)N2CCOCC2)c1 (stereo not given)	n	60	n	n	n	n
CN(CCOc1ccc(Br)cc1)CC(O)c1ccccc1 (stereo not given)	n	70	n	n	n	n
CCc1ccc(NC(=O)c2cccnc2)cc1	n	n	n	n	n	n
COc1cc(OC)cc(-c2sc3ccc(OC)cc3c2C#CCO)c1	n	x	n	102	x	n
CCN(CC)c1c([N+](=O)[O-])c(=O)n(C)c2ccccc12	n	n	n	n	n	n
C=CCn1c(SCc2c(C)noc2C)nc2cc(C(=O)O)ccc2c1=O	n	n	n	n	n	n
COc1ccccc1-c1cc(C(=O)NCCN2CCOCC2)no1	n	n	n	n	n	n
Cc1c(-c2cccc(Cl)c2)nc2ccccc2c1C(=O)OCC(=O)Nc1ccc2c(c1)OCO2	n	55.0	n	154.9	n	n
CCC/C(O)=C1\C(=O)CCCC1=NCCc1c(C)[nH]c2ccc(OC)cc12	n	n	n	n	n	n
CN(CCOc1ccccc1)CC(O)COc1ccccc1 (stereo not given)	n	n	n	n	n	n
O=C(O)CC1(CC(=O)Nc2ccc3ccccc3c2)CCCCC1	n	n	n	n	n	n
CN(C)c1ccc(/C=N/NC(=O)c2ccc3c(c2)OCO3)cc1	n	n	n	n	n	n
O=C1c2ccccc2C(=O)c2c1cccc2-n1nnc2ccccc21	n	n	n	n	n	n
Cc1cc(/C=C2\SC(=S)NC2=O)c(C)n1-c1cccc(O)c1	n	n	n	n	n	n
Cn1c(=O)c([N+](=O)[O-])c(NCCc2ccccc2)c2ccccc21	n	59	n	n	n	n
N/C(Cc1ccc(Cl)c(Cl)c1)=N\OC(=O)c1cccs1	n	n	n	n	101.4	n
O=C(CCCCCN1C(=O)c2cccc3cccc(c23)C1=O)N1CCOCC1	n	n	n	n	107	n
CCCc1c(CC)c(=N)c2ccccc2n1C	n	71.7	n	n	n	n
CCc1ccc(OC(C)C(=O)N(Cc2ccco2)C2CCS(=O)(=O)C2)cc1 (stereo not given)	n	n	n	n	n	n
Cc1ccc(S(=O)(=O)N2[C@@H](c3ccc(C(C)(C)C)cc3)C(C(=O)O)=CC[C@H]2c2cccc(Cl)c2)cc1	n	x	n	138.2	x	n
CCCCn1c(=O)[nH]c(=O)c2c1nc(CN1C(=O)c3ccccc3S1(=O)=O)n2CCC	n	n	n	n	n	n
O=[N+]([O-])/C=C/c1cn(Cc2ccc(Cl)cc2)c2ccccc12	n	n	n	99	n	n
CN1CCN(CCCc2c3c(cc4c2CCC4)CCC3)CC1	n	62	n	n	n	n
Cc1noc2ncnc(Sc3ccc(Br)cc3)c12	n	62	n	n	108	n
CC(C)CC(NS(=O)(=O)c1ccc2[nH]c(=O)c(=O)[nH]c2c1)C(=O)O (stereo not given)	n	n	n	n	n	n
